Assay results: ChEMBL document CHEMBL4431385, “Substituted tetracyclic indole core derivatives of HCV NS5A inhibitor MK-8742” (Bioorg Med Chem Lett, 2016)
Positions count from the first letter of the chain named.

Assays:
[1] = test system: T1, Nonstructural protein 5A (Hepatitis C virus), Q5L478 [Y93H]; experiment: Inhibition of HCV GT1a NS5A Y93H mutant assessed as suppression of replicon RNA level by real-time PCR analysis; conditions: Hepatitis C virus subtype 1a
T1 sequence (whole entry): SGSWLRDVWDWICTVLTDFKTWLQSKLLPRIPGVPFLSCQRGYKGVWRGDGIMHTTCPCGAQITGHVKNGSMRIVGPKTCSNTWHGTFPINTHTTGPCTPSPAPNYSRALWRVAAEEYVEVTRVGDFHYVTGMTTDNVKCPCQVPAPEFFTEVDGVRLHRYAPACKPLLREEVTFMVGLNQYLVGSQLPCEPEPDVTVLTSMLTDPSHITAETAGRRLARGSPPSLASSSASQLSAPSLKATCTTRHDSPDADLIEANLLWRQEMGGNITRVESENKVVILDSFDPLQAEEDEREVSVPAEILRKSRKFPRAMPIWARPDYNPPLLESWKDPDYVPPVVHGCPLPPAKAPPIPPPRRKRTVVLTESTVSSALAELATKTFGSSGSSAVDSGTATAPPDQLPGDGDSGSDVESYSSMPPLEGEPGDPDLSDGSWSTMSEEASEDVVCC

[2] = biological target: T2, Nonstructural protein 5A (Hepatitis C virus) (UniProt Q5L478); experiment: Inhibition of HCV GT1b NS5A assessed as suppression of replicon RNA level by real-time PCR analysis; conditions: Hepatitis C virus subtype 1b
T2 sequence (whole entry): T1 sequence (whole entry) with H93Y

[3] = biological target: T2, Nonstructural protein 5A (Hepatitis C virus); experiment: Inhibition of HCV GT4a NS5A assessed as suppression of replicon RNA level by real-time PCR analysis; conditions: Hepatitis C virus subtype 4a
[4] = biological target: T2, Nonstructural protein 5A (Hepatitis C virus); experiment: Inhibition of HCV GT3a NS5A assessed as suppression of replicon RNA level by real-time PCR analysis; conditions: Hepatitis C virus subtype 3a
[5] = biological target: T2, Nonstructural protein 5A (Hepatitis C virus); experiment: Inhibition of HCV GT2b NS5A assessed as suppression of replicon RNA level by real-time PCR analysis; conditions: Hepatitis C virus subtype 2b
How it was run: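 GT2b replicon, which carries the naturally occurring NS5A 31M resistance-associated variant; potency given as EC90 in nM.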

[6] = biological target: T2, Nonstructural protein 5A (Hepatitis C virus); experiment: Inhibition of HCV GT1a NS5A assessed as suppression of replicon RNA level by real-time PCR analysis; conditions: Hepatitis C virus subtype 1a
[7] = test system: Nonstructural protein 5A (Hepatitis C virus), Q5L478 [UNDEFINED MUTATION]; experiment: Inhibition of HCV GT1a NS5A L31V mutant assessed as suppression of replicon RNA level by real-time PCR analysis; conditions: Hepatitis C virus subtype 1a
[8] = biological target: T2, Nonstructural protein 5A (Hepatitis C virus); experiment: Inhibition of HCV GT2a NS5A assessed as suppression of replicon RNA level by real-time PCR analysis; conditions: Hepatitis C virus subtype 2a

Structure (SMILES)	EC90 [1] [nM]	EC90 [2] [nM]	EC90 [3] [nM]	EC90 [4] [nM]	EC90 [5] [nM]	EC90 [6] [nM]	EC90 [7] [nM]	EC90 [8] [nM]
COC(=O)N[C@H](C(=O)N1C[C@H](F)C[C@H]1c1ncc(-c2ccc3c(c2)OC(c2ccccc2)n2c-3c(F)c3cc(-c4cnc([C@@H]5C[C@@H](F)CN5C(=O)[C@@H](NC(=O)OC)C(C)C)[nH]4)ccc32)[nH]1)C(C)C (mixture of isomers)	2	0.005	0.3	8	58	0.02	7	0.3
COC(=O)N[C@H](C(=O)N1CCC[C@H]1c1ncc(-c2ccc3c(c2)OCn2c-3cc3cc(-c4cnc([C@@H]5CCCN5C(=O)[C@@H](NC(=O)OC)C(C)C)[nH]4)cc(F)c32)[nH]1)C(C)C	139	0.01	0.2	> 10	> 100	0.1	3	0.1
COC(=O)N[C@H](C(=O)N1CCC[C@H]1c1ncc(-c2ccc3c(c2)c(F)c2n3C(c3ccccc3)Oc3cc(-c4cnc([C@@H]5C[C@@H](F)CN5C(=O)[C@@H](NC(=O)OC)C(C)C)[nH]4)ccc3-2)[nH]1)C(C)C (stereo partly drawn)	2	0.001	0.04	0.2	33	0.002	1	0.003
COC(=O)N[C@H](C(=O)N1CCC[C@H]1c1ncc(-c2ccc3c(c2)O[C@@H](c2ccccc2)n2c-3c(F)c3cc(-c4cnc([C@@H]5CCCN5C(=O)[C@@H](NC(=O)OC)C(C)C)[nH]4)ccc32)[nH]1)C(C)C	25	0.007	0.06	0.3	15	0.007	0.7	0.004
COC(=O)N[C@H](C(=O)N1CCC[C@H]1c1ncc(-c2ccc3c(c2)OCn2c-3cc3cc(-c4cnc([C@@H]5CCCN5C(=O)[C@@H](NC(=O)OC)C(C)C)[nH]4)c(F)cc32)[nH]1)C(C)C	77	0.007	0.2	5	150	0.007	68	0.02
COC(=O)N[C@H](C(=O)N1CCC[C@H]1c1ncc(-c2ccc3c(c2)cc2n3[C@H](c3ccccc3)Oc3c-2ccc(-c2cnc([C@@H]4CCCN4C(=O)[C@@H](NC(=O)OC)C(C)C)[nH]2)c3F)[nH]1)C(C)C	> 100	0.003	1	> 10	> 100	0.04	36	0.4
COC(=O)N[C@H](C(=O)N1C[C@H](F)C[C@H]1c1ncc(-c2ccc3c(c2)OC(c2ccccc2)n2c-3cc3cc(-c4cnc([C@@H]5C[C@@H](F)CN5C(=O)[C@@H](NC(=O)OC)C(C)C)[nH]4)ccc32)[nH]1)C(C)C (mixture of isomers)	2	0.004	0.2	2	63	0.01	10	0.7
COC(=O)N[C@H](C(=O)N1CCC[C@H]1c1ncc(-c2ccc3c(c2)cc2n3C(c3ccccc3)Oc3cc(-c4cnc([C@@H]5C[C@@H](F)CN5C(=O)[C@@H](NC(=O)OC)C(C)C)[nH]4)cc(F)c3-2)[nH]1)C(C)C (mixture of isomers)	1	0.003	0.07	0.1	16	0.004	2	0.04
COC(=O)N[C@H](C(=O)N1CCC[C@H]1c1ncc(-c2ccc3c(c2)OCn2c-3c(-c3ccccc3)c3cc(-c4cnc([C@@H]5CCCN5C(=O)[C@@H](NC(=O)OC)C(C)C)[nH]4)ccc32)[nH]1)C(C)C	5000	0.004	0.09	3	204	0.09	4	0.01
COC(=O)N[C@H](C(=O)N1CCC[C@H]1c1ncc(-c2ccc3c(c2)OCn2c-3c(Cc3ccccc3)c3cc(-c4cnc([C@@H]5CCCN5C(=O)[C@@H](NC(=O)OC)C(C)C)[nH]4)ccc32)[nH]1)C(C)C	187	0.01	–	–	28	0.1	9	–
COC(=O)N[C@H](C(=O)N1CCC[C@H]1c1nc(-c2ccc3c(c2)O[C@@H](c2ccccc2)n2c-3cc3cc(-c4c[nH]c([C@@H]5CCCN5C(=O)[C@@H](NC(=O)OC)C(C)C)n4)ccc32)c[nH]1)C(C)C	–	–	0.016	0.12	–	–	–	0.019
COC(=O)N[C@H](C(=O)N1CCC[C@H]1c1ncc(-c2ccc3c(c2)OC(c2ccccc2)n2c-3c(F)c3cc(-c4cnc([C@@H]5C[C@@H](F)CN5C(=O)[C@@H](NC(=O)OC)C(C)C)[nH]4)ccc32)[nH]1)C(C)C (mixture of isomers)	2	0.003	0.1	2	–	0.005	2	0.03
COC(=O)N[C@H](C(=O)N1CCC[C@H]1c1ncc(-c2cc(F)c3c(c2)O[C@@H](c2ccccc2)n2c-3c(Cl)c3cc(-c4cnc([C@@H]5CCCN5C(=O)[C@@H](NC(=O)OC)C(C)C)[nH]4)ccc32)[nH]1)C(C)C	51	0.006	0.04	2	42	0.02	0.4	0.03
COC(=O)N[C@H](C(=O)N1CCC[C@H]1c1ncc(-c2ccc3c(c2)OCn2c-3cc3cc(-c4cnc([C@@H]5CCCN5C(=O)[C@@H](NC(=O)OC)C(C)C)[nH]4)ccc32)[nH]1)C(C)C	100	0.02	0.2	1	76	0.02	7	0.02
COC(=O)N[C@H](C(=O)N1C[C@H](F)C[C@H]1c1ncc(-c2cc(F)c3c(c2)OC(c2cccc(OC(F)(F)F)c2)n2c-3cc3cc(-c4cnc([C@@H]5C[C@@H](F)CN5C(=O)[C@@H](NC(=O)OC)C(C)C)[nH]4)ccc32)[nH]1)C(C)C (stereo partly drawn)	0.2	0.005	–	–	52	0.006	7	–
COC(=O)N[C@H](C(=O)N1CCC[C@H]1c1ncc(-c2ccc3c(c2)cc2n3C(c3cccc(OC)c3)Oc3cc(-c4cnc([C@@H]5C[C@@H](F)CN5C(=O)[C@@H](NC(=O)OC)C(C)C)[nH]4)cc(F)c3-2)[nH]1)C(C)C (stereo partly drawn)	0.6	0.007	–	0.1	19	0.002	0.3	–
COC(=O)N[C@H](C(=O)N1CCC[C@H]1c1ncc(-c2ccc3c(c2)OCn2c-3c(C3CC3)c3cc(-c4cnc([C@@H]5CCCN5C(=O)[C@@H](NC(=O)OC)C(C)C)[nH]4)ccc32)[nH]1)C(C)C	100	0.004	0.3	10	122	0.03	8	0.005
COC(=O)N[C@H](C(=O)N1CCC[C@H]1c1ncc(-c2cc(F)c3c(c2)OC(c2ccccc2)n2c-3cc3cc(-c4cnc([C@@H]5C[C@@H](F)CN5C(=O)[C@@H](NC(=O)OC)C(C)C)[nH]4)ccc32)[nH]1)C(C)C (mixture of isomers)	4	0.003	0.05	0.3	32	0.003	2	0.01
COC(=O)N[C@H](C(=O)N1CCC[C@H]1c1ncc(-c2ccc3c(c2)cc2n3[C@H](c3ccccc3)Oc3cc(-c4cnc([C@@H]5CCCN5C(=O)[C@@H](NC(=O)OC)C(C)C)[nH]4)c(F)cc3-2)[nH]1)C(C)C	62	0.003	0.02	1	> 100	0.003	1	0.003
